# Measured values published in ChEMBL document CHEMBL5303300, “EUbOPEN Chemogenomics Library - Multiplex” (2023).
# “And” between values parts separate entries of the source, which are not always exact repeats. Identical values can stand only once.
# Tests used:
# [1] = system: HEK-293T; test: Multiplex assay against HEK293T; type: toxicity, cell-based; settings: human, number of replicates 2
# Method in brief: (§1)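 Values for tubulin, mitochondrial-mass and membrane-permeability phenotypes are per cents of cells with healthy nuclei. These cells were identified by CellPathfinder machine-learning gating of live cells that had been stained at seeding with Hoechst33342, BioTracker Green Microtubule Cytoskeleton Dye, MitoTracker Red and Annexin V Alexa Fluor 680 and imaged on a CQ1 microscope at 37°C and 5% CO2 after compound addition. The gating first set Hoechst high-intensity objects apart from normal cells, then split normal cells into healthy, pyknosed or fragmented nuclei, and pyknosed cells into mitotic or apoptotic.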
# [2] = system: Fibroblast; test: Multiplex assay against human fibroblast; type: toxicity, cell-based; settings: number of replicates 2; method in brief: as §1
# [3] = 24 h, 10 µM, compound concentration 10 uM
# [4] = 48 h, 1 µM, compound concentration 1 uM
# [5] = 48 h, 10 µM, compound concentration 10 uM
# [6] = 12 h, 1 µM, compound concentration 1 uM
# [7] = 12 h, 10 µM, compound concentration 10 uM
# [8] = 24 h, 1 µM, compound concentration 1 uM
structure (smiles),measurement,setting,value
N[C@@H]1c2cccnc2[C@H](OC(=O)N2CCC(n3c(=O)[nH]c4ncccc43)CC2)CC[C@H]1c1cccc(F)c1F [RIMEGEPANT],Population Healthy Nuclei (%),[1]; [3],84% and 83%
same,Population Hoechst High Intensity Objects (%),[1]; [3],8%
same,Population Membrane Permeable-Phenotype (%),[1]; [3],5% and 2%
same,Population Mitotic Cells (%),[1]; [3],51% and 63%
same,Population Normal (%),[1]; [3],91%
same,Population Pyknosed Nuclei (%),[1]; [3],6% and 7%
same,Population Tubulin-Different-Phenotype (%),[1]; [3],91% and 67%
same,Total Cell Count,[1]; [3],709 and 978
same,Population Apoptotic (%),[1]; [4],26% and 9%
same,Population Fragmented Nuclei (%),[1]; [4],12% and 16%
same,Population Healthy Nuclei (%),[1]; [4],82% and 80%
same,Population Hoechst High Intensity Objects (%),[1]; [4],7% and 8%
same,Population Membrane Permeable-Phenotype (%),[1]; [4],4% and 5%
same,Population Mitochondria Different-Phenotype (%),[1]; [4],0%
same,Population Mitotic Cells (%),[1]; [4],73% and 90%
same,Population Normal (%),[1]; [4],92% and 91%
same,Population Pyknosed Nuclei (%),[1]; [4],4% and 2%
same,Population Tubulin-Different-Phenotype (%),[1]; [4],7% and 8%
same,Total Cell Count,[1]; [4],2054 and 2768
same,Population Apoptotic (%),[1]; [5],34% and 14%
same,Population Fragmented Nuclei (%),[1]; [5],14%
same,Population Healthy Nuclei (%),[1]; [5],82%
same,Population Hoechst High Intensity Objects (%),[1]; [5],8% and 10%
same,Population Membrane Permeable-Phenotype (%),[1]; [5],6%
same,Population Mitochondria Different-Phenotype (%),[1]; [5],9% and 1%
same,Population Mitotic Cells (%),[1]; [5],65% and 85%
same,Population Normal (%),[1]; [5],91% and 89%
same,Population Pyknosed Nuclei (%),[1]; [5],2% and 3%
same,Population Tubulin-Different-Phenotype (%),[1]; [5],83% and 44%
same,Total Cell Count,[1]; [5],1243 and 2004
same,Population Apoptotic (%),[2]; [6],56% and 33%
same,Population Fragmented Nuclei (%),[2]; [6],6% and 16%
same,Population Healthy Nuclei (%),[2]; [6],56% and 69%
same,Population Hoechst High Intensity Objects (%),[2]; [6],0% and 3%
same,Population Membrane Permeable-Phenotype (%),[2]; [6],5% and 7%
same,Population Mitochondria Different-Phenotype (%),[2]; [6],1% and 0%
same,Population Mitotic Cells (%),[2]; [6],43% and 66%
same,Population Normal (%),[2]; [6],100% and 96%
same,Population Pyknosed Nuclei (%),[2]; [6],37% and 14%
same,Population Tubulin-Different-Phenotype (%),[2]; [6],20% and 21%
same,Total Cell Count,[2]; [6],129 and 236
same,Population Apoptotic (%),[2]; [7],47% and 44%
same,Population Fragmented Nuclei (%),[2]; [7],14% and 13%
same,Population Healthy Nuclei (%),[2]; [7],75%
same,Population Hoechst High Intensity Objects (%),[2]; [7],0%
same,Population Membrane Permeable-Phenotype (%),[2]; [7],9% and 14%
same,Population Mitochondria Different-Phenotype (%),[2]; [7],5% and 4%
same,Population Mitotic Cells (%),[2]; [7],52% and 55%
same,Population Normal (%),[2]; [7],100%
same,Population Pyknosed Nuclei (%),[2]; [7],10% and 11%
same,Population Tubulin-Different-Phenotype (%),[2]; [7],61% and 59%
same,Total Cell Count,[2]; [7],183 and 237
same,Population Apoptotic (%),[2]; [8],54% and 32%
same,Population Healthy Nuclei (%),[2]; [8],60% and 61%
same,Population Hoechst High Intensity Objects (%),[2]; [8],0% and 2%
same,Population Membrane Permeable-Phenotype (%),[2]; [8],10% and 1%
same,Population Mitochondria Different-Phenotype (%),[2]; [8],0%
same,Population Mitotic Cells (%),[2]; [8],45% and 67%
same,Population Normal (%),[2]; [8],99% and 97%
same,Population Pyknosed Nuclei (%),[2]; [8],35% and 18%
same,Population Tubulin-Different-Phenotype (%),[2]; [8],22% and 15%
same,Total Cell Count,[2]; [8],124 and 234
same,Population Apoptotic (%),[2]; [3],47% and 64%
same,Population Fragmented Nuclei (%),[2]; [3],12%
same,Population Healthy Nuclei (%),[2]; [3],78% and 80%
same,Population Hoechst High Intensity Objects (%),[2]; [3],0%
same,Population Membrane Permeable-Phenotype (%),[2]; [3],7% and 6%
same,Population Mitochondria Different-Phenotype (%),[2]; [3],3% and 5%
same,Population Mitotic Cells (%),[2]; [3],52% and 35%
same,Population Normal (%),[2]; [3],100% and 99%
same,Population Pyknosed Nuclei (%),[2]; [3],9% and 7%
same,Population Tubulin-Different-Phenotype (%),[2]; [3],50% and 36%
same,Total Cell Count,[2]; [3],199 and 236
same,Population Apoptotic (%),[2]; [4],65% and 48%
same,Population Fragmented Nuclei (%),[2]; [4],8% and 21%
same,Population Healthy Nuclei (%),[2]; [4],75% and 65%
same,Population Hoechst High Intensity Objects (%),[2]; [4],0% and 1%
same,Population Membrane Permeable-Phenotype (%),[2]; [4],4% and 2%
same,Population Mitochondria Different-Phenotype (%),[2]; [4],1%
same,Population Mitotic Cells (%),[2]; [4],35% and 51%
same,Population Normal (%),[2]; [4],100% and 98%
same,Population Pyknosed Nuclei (%),[2]; [4],16% and 12%
same,Population Tubulin-Different-Phenotype (%),[2]; [4],6% and 10%
same,Total Cell Count,[2]; [4],125 and 227
same,Population Apoptotic (%),[2]; [5],77% and 47%
same,Population Fragmented Nuclei (%),[2]; [5],14% and 13%
same,Population Healthy Nuclei (%),[2]; [5],81% and 78%
same,Population Hoechst High Intensity Objects (%),[2]; [5],0%
same,Population Membrane Permeable-Phenotype (%),[2]; [5],1% and 5%
same,Population Mitochondria Different-Phenotype (%),[2]; [5],1% and 0%
same,Population Mitotic Cells (%),[2]; [5],22% and 52%
same,Population Normal (%),[2]; [5],99% and 100%
same,Population Pyknosed Nuclei (%),[2]; [5],4% and 7%
same,Population Tubulin-Different-Phenotype (%),[2]; [5],37% and 16%
same,Total Cell Count,[2]; [5],205 and 225
